Measurements: ChEMBL document CHEMBL3425488, “Novel histone deacetylase inhibitors induce growth arrest, apoptosis, and differentiation in sarcoma cancer stem cells” (J Med Chem, 2015)
The source made the active and inactive calls. No cut-off for these calls is given here.

Experiments:
[1] = molecular target: Histone deacetylase 4 (Homo sapiens, UniProt P56524); assay: Inhibition of recombinant HDAC4 (unknown origin) by homogeneous fluorescence release assay
Outline: (§1)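 Isoform enzyme assay run in 10-dose IC50 mode. Compounds were serially diluted 3-fold starting from 50 μM solutions.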

[2] = molecular target: Histone deacetylase 5 (Homo sapiens, UniProt Q9UQL6); assay: Inhibition of recombinant HDAC5 (unknown origin) by homogeneous fluorescence release assay
Chain of Histone deacetylase 5 (Q9UQL6 whole entry, canonical isoform): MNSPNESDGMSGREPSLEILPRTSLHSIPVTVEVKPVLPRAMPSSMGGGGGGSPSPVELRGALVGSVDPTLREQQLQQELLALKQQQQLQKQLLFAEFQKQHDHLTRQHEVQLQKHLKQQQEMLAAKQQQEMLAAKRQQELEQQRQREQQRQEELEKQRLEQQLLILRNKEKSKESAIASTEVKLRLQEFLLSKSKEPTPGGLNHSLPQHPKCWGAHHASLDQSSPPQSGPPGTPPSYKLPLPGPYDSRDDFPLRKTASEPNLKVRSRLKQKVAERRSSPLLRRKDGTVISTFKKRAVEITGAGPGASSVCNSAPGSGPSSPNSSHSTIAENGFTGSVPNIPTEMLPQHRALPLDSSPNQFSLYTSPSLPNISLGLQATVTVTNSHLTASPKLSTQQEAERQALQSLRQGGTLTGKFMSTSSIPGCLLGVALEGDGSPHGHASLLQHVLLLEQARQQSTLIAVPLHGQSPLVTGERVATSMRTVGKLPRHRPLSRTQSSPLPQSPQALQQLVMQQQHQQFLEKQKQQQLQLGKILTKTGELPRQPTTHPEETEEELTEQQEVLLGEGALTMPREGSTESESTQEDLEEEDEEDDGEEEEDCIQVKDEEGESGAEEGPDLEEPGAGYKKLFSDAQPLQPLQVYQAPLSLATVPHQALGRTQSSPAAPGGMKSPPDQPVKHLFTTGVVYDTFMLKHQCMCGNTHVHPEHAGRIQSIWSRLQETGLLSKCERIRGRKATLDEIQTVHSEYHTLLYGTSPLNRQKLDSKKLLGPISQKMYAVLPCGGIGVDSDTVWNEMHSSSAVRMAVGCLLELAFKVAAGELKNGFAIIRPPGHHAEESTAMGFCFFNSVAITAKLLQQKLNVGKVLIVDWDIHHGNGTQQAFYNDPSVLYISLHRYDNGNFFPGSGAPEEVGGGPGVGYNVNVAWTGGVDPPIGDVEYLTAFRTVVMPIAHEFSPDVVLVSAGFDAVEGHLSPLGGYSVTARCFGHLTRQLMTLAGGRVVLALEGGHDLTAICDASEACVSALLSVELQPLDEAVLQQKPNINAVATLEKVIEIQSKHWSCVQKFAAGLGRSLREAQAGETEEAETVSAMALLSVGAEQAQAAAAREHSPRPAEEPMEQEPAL
Outline: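 Recombinant HDAC isoform panel (HDAC1−11), tested in 10-dose IC50 mode with 3-fold serial dilution starting from 50 μM solutions.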

[3] = molecular target: T1, Histone deacetylase 7 (Homo sapiens, UniProt Q8WUI4); assay: Inhibition of recombinant HDAC7 (unknown origin) by homogeneous fluorescence release assay; outline: as §1
T1 sequence (Q8WUI4 whole entry): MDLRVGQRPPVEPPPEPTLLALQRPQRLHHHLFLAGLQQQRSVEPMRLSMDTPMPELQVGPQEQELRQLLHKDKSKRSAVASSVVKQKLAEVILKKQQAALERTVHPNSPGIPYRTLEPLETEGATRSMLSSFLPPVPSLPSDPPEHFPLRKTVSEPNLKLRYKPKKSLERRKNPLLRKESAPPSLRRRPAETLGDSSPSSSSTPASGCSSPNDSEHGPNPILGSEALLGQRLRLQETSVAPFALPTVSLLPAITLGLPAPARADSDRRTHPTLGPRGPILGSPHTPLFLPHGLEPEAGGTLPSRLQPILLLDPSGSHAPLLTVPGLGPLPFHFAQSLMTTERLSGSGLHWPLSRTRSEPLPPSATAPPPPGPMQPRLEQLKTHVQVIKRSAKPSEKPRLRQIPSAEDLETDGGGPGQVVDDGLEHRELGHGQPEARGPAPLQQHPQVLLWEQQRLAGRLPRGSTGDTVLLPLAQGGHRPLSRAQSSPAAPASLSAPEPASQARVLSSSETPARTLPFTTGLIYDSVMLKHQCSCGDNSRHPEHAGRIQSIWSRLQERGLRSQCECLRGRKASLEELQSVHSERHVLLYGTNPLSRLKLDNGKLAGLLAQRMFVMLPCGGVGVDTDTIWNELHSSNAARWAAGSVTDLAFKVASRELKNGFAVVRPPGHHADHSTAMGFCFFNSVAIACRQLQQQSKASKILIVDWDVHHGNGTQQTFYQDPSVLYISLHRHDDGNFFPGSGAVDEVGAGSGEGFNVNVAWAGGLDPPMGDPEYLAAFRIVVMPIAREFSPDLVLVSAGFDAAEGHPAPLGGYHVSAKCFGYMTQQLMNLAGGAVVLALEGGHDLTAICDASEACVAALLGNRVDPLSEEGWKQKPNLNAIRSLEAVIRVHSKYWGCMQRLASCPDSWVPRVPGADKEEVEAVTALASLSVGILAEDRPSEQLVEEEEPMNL

[4] = test system: MG-63; assay: Cytotoxicity against human MG63 cells assessed as cell viability after 72 hrs by MTT assay; assay type: functional, cell-based
Outline: (§2)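 Sarcosphere-derived CSC cultures exposed 72 h to concentrations from 100 μM down to 0.1 μM. Viability compared with DMSO-only treated cells. IC50 calculated by linear regression.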

[5] = test system: RD; assay: Cytotoxicity against human RD cells assessed as cell viability after 72 hrs by MTT assay; assay type: functional, cell-based; outline: as §2
[6] = test system: A204; assay: Cytotoxicity against human A204 cells assessed as cell viability after 72 hrs by MTT assay; assay type: functional, cell-based; outline: as §2
[7] = test system: A673; assay: Cytotoxicity against human A673 cells assessed as cell viability after 72 hrs by MTT assay; assay type: functional, cell-based; outline: as §2
[8] = test system: HOS; assay: Antiproliferative activity against HOS cells after 24 to 72 hrs by […] dye exclusion assay; assay type: functional, cell-based; conditions: Homo sapiens
Outline: (§3)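 Sarcosphere-derived CSCs, dissociated to single cells, plated at 50000/well in complete IMDM for adhesion. After 24 h, exposed to 0.5, 1 and 2 μM. Viable cells counted by dye exclusion at 24, 48 and 72 h. Growth inhibition is expressed relative to DMSO-treated controls. Three experiments in duplicate.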

[9] = test system: RD; assay: Antiproliferative activity against human RD cells after 24 to 72 hrs by […] dye exclusion assay; assay type: functional, cell-based; outline: as §3
[10] = test system: A204; assay: Antiproliferative activity against human A204 cells after 24 to 72 hrs by […] dye exclusion assay; assay type: functional, cell-based; outline: as §3
[11] = test system: SK-ES1; assay: Antiproliferative activity against human SK-ES-1 cells after 24 to 72 hrs by […] dye exclusion assay; assay type: functional, cell-based; outline: as §3
[12] = test system: RD; assay: Induction of apoptosis in human RD cells at 1 to 2 uM after 48 hrs by Hoechst 33258 staining-based fluorescence microscopic analysis; assay type: functional, cell-based
Outline: (§4)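 Dissociated sarcospheres seeded on glass coverslips in complete IMDM and exposed to 0.5, 1 and 2 μM for 48 h; untreated cells as negative control. Fixed in methanol/acetic acid (3:1), then stained with 2.25 μg/mL Hoechst 33258 for 10 min at rt in the dark. Apoptotic-body nuclei counted over at least five fields (20× objective) and reported as percentage of cells.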

[13] = test system: SK-ES1; assay: Induction of apoptosis in human SK-ES-1 cells at 1 to 2 uM after 48 hrs by Hoechst 33258 staining-based fluorescence microscopic analysis; assay type: functional, cell-based; outline: as §4
[14] = test system: A204; assay: Induction of apoptosis in human A204 cells at 1 to 2 uM after 48 hrs by Hoechst 33258 staining-based fluorescence microscopic analysis; assay type: functional, cell-based; outline: as §4
[15] = test system: A673; assay: Induction of apoptosis in human A673 cells at 1 to 2 uM after 48 hrs by Hoechst 33258 staining-based fluorescence microscopic analysis; assay type: functional, cell-based; outline: as §4
[16] = test system: MG-63; assay: Induction of apoptosis in human MG63 cells at 0.5 to 2 uM after 48 hrs by Alexa Fluor 488 Annexin V/propidium iodide staining-based flow cytometric analysis; assay type: functional, cell-based

Chain of Histone deacetylase 4 (P56524 whole entry, canonical isoform): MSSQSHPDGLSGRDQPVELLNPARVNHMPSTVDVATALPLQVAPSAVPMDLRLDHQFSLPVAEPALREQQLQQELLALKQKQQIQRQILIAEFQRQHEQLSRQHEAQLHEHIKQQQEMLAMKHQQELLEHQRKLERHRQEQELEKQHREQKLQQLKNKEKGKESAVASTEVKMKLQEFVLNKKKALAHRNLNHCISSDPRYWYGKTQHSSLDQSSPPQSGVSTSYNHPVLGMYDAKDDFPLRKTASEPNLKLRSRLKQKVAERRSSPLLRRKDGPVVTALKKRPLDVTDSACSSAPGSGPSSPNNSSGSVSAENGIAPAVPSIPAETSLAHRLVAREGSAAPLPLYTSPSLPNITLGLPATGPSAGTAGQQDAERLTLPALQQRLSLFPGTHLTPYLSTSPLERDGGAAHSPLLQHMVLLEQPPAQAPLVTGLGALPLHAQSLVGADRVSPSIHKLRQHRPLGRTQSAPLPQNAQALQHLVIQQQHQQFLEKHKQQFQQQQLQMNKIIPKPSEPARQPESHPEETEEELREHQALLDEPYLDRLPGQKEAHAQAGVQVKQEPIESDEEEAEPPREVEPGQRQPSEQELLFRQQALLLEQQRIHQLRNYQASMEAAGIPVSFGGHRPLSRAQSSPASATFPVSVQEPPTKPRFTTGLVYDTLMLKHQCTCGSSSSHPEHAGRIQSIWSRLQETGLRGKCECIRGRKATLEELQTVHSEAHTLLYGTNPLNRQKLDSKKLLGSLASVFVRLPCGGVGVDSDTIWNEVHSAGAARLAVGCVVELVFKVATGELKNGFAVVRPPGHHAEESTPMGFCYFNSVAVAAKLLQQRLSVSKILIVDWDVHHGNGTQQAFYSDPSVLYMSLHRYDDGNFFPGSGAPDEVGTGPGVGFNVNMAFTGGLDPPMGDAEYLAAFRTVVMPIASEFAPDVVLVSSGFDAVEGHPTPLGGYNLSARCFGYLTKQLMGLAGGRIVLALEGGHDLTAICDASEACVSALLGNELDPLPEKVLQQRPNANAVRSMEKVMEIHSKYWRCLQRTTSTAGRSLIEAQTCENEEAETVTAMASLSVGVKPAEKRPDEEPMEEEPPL

SMILES	IC50 [1]	IC50 [2]	IC50 [3]	Activity [4]	Activity [5]	Activity [6]	Activity [7]	Activity [8]	Activity [9]	Activity [10]	Activity [11]	Activity [12]	Activity [13]	Activity [14]	Activity [15]	Activity [16]
O=C(CCCCSc1nc(-c2ccc(-c3ccccc3)cc2)cc(=O)[nH]1)NO	> 50 µM	> 50 µM	> 50 µM	Dose-dependent effect	Dose-dependent effect	Dose-dependent effect	Dose-dependent effect	Dose-dependent effect	Dose-dependent effect	Dose-dependent effect	Dose-dependent effect	Active	Active	Active	Active	Active
O=C(/C=C/c1ccc(NC(=O)C(Cc2ccccc2)c2ccccc2)cn1)NO (configuration not stated)	11.7 µM	9.37 µM	8.77 µM	Dose-dependent effect	Dose-dependent effect	Dose-dependent effect	Dose-dependent effect	Dose-dependent effect	Dose-dependent effect	Dose-dependent effect	Dose-dependent effect	Active	Active	inactive	Active	Active
